Measurements reported in ChEMBL document CHEMBL1144442, “Identification from a positional scanning peptoid library of in vivo active compounds that neutralize bacterial endotoxins” (J Med Chem, 2005).
pIC50: −log10 of the molar value. Residues, ends and D or L forms follow the SMILES beside them.

Tests used:
Mus musculus [1] = species on record: Mus musculus; experiment: In vitro inhibitory concentration necessary to neutralize Gram-negative bacterial lipopolysaccharide in mouse model; assay type: functional, organism-based
In short: (§1)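 Chromogenic Limulus amebocyte lysate assay, which detects free LPS or diphosphoryl lipid A left unneutralized by the test compound. Compounds were tested by 2-fold serial dilution. IC50 is the concentration that neutralizes 50% of the LPS or lipid A in vitro.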

Mus musculus [2] = species on record: Mus musculus; experiment: In vitro inhibitory concentration necessary to neutralize Escherichia coli 1,4''-diphosphoryl lipid A; assay type: functional, organism-based; in short: as §1
Mus musculus [3] = experiment: Ratio of percent of Tumor necrosis factor alpha measured in the presence with respect to that measured when animals were treated only with LPS;Mice were intraperitoneally injected with 10 ug of LPS alone or premixed with 20 ug of each compound; assay type: functional
In short: (§2)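 Mice were given 10 µg LPS ip, either alone or premixed with 20 µg compound in PBS containing 40% DMSO. Mice were bled after 1 h and serum TNF-α was measured by ELISA. Values are % of the TNF-α in mice given LPS alone (100%), as mean ± SD of seven mice per group.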

Mus musculus [4] = experiment: Ratio of percent of Tumor necrosis factor alpha measured in the presence with respect to that measured when animals were treated only with LPS;Mice were intraperitoneally injected with 10 ug of LPS alone or premixed with 100 ug of compound; assay type: functional, organism-based
In short: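 Mice were given 10 µg LPS ip, alone or premixed with the test agent (peptoids 20 µg in PBS with 40% DMSO; polymyxin B or LALF-14 100 µg). Sera were collected after 1 h and TNF-α measured by ELISA. Values are % of the LPS-only TNF-α level, mean ± SD, seven mice per group.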

Mus musculus [5] = experiment: Ratio of percent of Tumor necrosis factor alpha measured in the presence with respect to that measured when animals were treated only with LPS;Mice were intraperitoneally injected with 10 ug of LPS alone or premixed with 20 ug of each compound;ND= Not determined; assay type: functional; in short: as §2

Molecule	pIC50 (Mus musculus [2])	pIC50 (Mus musculus [1]; Mus musculus)	Ratio (Mus musculus [3])	other results
POLYMYXIN B [listing 1 of 2 here]	–	–	–	pIC50 (Mus musculus [1]): > 10.00
CC(C)C[C@@H]1NC(=O)[C@H](CCCN=C(N)N)NC(=O)[C@H](CCCN=C(N)N)NC(=O)[C@H](Cc2ccccc2)NC(=O)[C@H]([C@@H](C)O)NC(=O)[C@@H]2CCCN2C(=O)[C@H](CCCCN)NC(=O)[C@@H](NC(=O)CN)CSSC[C@@H](C(=O)NCC(=O)O)NC(=O)[C@H](CCCCN)NC(=O)[C@H](Cc2ccc(O)cc2)NC(=O)[C@H](CCCCN)NC(=O)[C@H](Cc2c[nH]c3ccccc23)NC(=O)[C@H](CCCCN)NC1=O (HELM PEPTIDE1{G.C.K.P.T.F.R.R.L.K.W.K.Y.K.C.G}$PEPTIDE1,PEPTIDE1,2:R3-15:R3$$$V2.0) [listing 1 of 2 here]	4.40	4.19	–	–
NC(=O)CN(CCC(c1ccccc1)c1ccccc1)C(=O)CN(CCC(c1ccccc1)c1ccccc1)C(=O)CNCC1CCCO1 (stereo unspecified) [TRIMER I]	3.60	4.40	71	–
COc1ccc(CCN(CC(=O)N(CCC(c2ccccc2)c2ccccc2)CC(N)=O)C(=O)CNCCC(c2ccccc2)c2ccccc2)cc1	< 3.60	4.30	10	–
POLYMYXIN B [listing 2 of 2 here]	–	–	–	Ratio (Mus musculus [4]): 5
CC(C)C[C@@H]1NC(=O)[C@H](CCCN=C(N)N)NC(=O)[C@H](CCCN=C(N)N)NC(=O)[C@H](Cc2ccccc2)NC(=O)[C@H]([C@@H](C)O)NC(=O)[C@@H]2CCCN2C(=O)[C@H](CCCCN)NC(=O)[C@@H](NC(=O)CN)CSSC[C@@H](C(=O)NCC(=O)O)NC(=O)[C@H](CCCCN)NC(=O)[C@H](Cc2ccc(O)cc2)NC(=O)[C@H](CCCCN)NC(=O)[C@H](Cc2c[nH]c3ccccc23)NC(=O)[C@H](CCCCN)NC1=O (HELM PEPTIDE1{G.C.K.P.T.F.R.R.L.K.W.K.Y.K.C.G}$PEPTIDE1,PEPTIDE1,2:R3-15:R3$$$V2.0) [listing 2 of 2 here]	–	–	–	Ratio (Mus musculus [5]): 67
